Experimental data from ChEMBL document CHEMBL1629622, “Isolation of VanB-type Enterococcus faecalis strains from nosocomial infections: first report of the isolation and identification of the pheromone-responsive plasmids pMG2200, Encoding VanB-type vancomycin resistance and a Bac41-type bacteriocin, and pMG2201, encoding erythromycin resistance and …” (2009).
Values after ≈ are worked out from the molar mass of the structure shown. Active and inactive are the calls of the source. No cut-off for these calls is given here. Residues, ends and D or L forms follow the SMILES beside them.

Key:
Enterococcus faecalis [1] = test: Antimicrobial activity against Enterococcus faecalis NKH13 harboring pMG2200-like and pMG2201-like plasmids after 24 hrs by agar dilution method; format: functional; conditions: NKH13, 24 h
Summary of the method: (§1)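 Agar dilution MICs on clinical E. faecalis isolates. Overnight Mueller-Hinton broth culture diluted 100-fold; ~5 × 10^5 cells inoculated onto Mueller-Hinton medium holding a concentration series of each drug. Incubated at 37°C and read at 24 h. Testing and interpretation follow CLSI (NCCLS) standards, with E. faecium ATCC 9790 as control strain.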

Enterococcus faecalis [2] = test: Antimicrobial activity against Enterococcus faecalis NKH17 harboring pMG2200-like plasmid after 24 hrs by agar dilution method; format: functional; conditions: NKH17, 24 h; summary of the method: as §1
Enterococcus faecalis [3] = test: Antimicrobial activity against Enterococcus faecalis NKH10 harboring pMG2200-like and pMG2201-like plasmids after 24 hrs by agar dilution method; format: functional; conditions: NKH10, 24 h; summary of the method: as §1
Enterococcus faecalis [4] = test: Antimicrobial activity against Enterococcus faecalis NKH8 harboring pMG2200-like and pMG2201-like plasmids after 24 hrs by agar dilution method; format: functional; conditions: NKH8, 24 h; summary of the method: as §1
Enterococcus faecalis [5] = test: Antimicrobial activity against Enterococcus faecalis NKH1 harboring pMG2200-like plasmid after 24 hrs by agar dilution method; format: functional; conditions: NKH1, 24 h; summary of the method: as §1
Enterococcus faecalis [6] = test: Antimicrobial activity against Enterococcus faecalis NKH4 harboring pMG2200-like and pMG2201-like plasmids after 24 hrs by agar dilution method; format: functional; conditions: NKH4, 24 h; summary of the method: as §1
Enterococcus faecalis [7] = test: Antimicrobial activity against Enterococcus faecalis NKH9 harboring pMG2200-like and pMG2201-like plasmids after 24 hrs by agar dilution method; format: functional; conditions: NKH9, 24 h; summary of the method: as §1
Enterococcus faecalis [8] = test: Antimicrobial activity against Enterococcus faecalis NKH12 harboring pMG2200-like and pMG2201-like plasmids after 24 hrs by agar dilution method; format: functional; conditions: NKH12, 24 h; summary of the method: as §1
Enterococcus faecalis [9] = test: Antimicrobial activity against Enterococcus faecalis NKH6 harboring pMG2200-like and pMG2201-like plasmids after 24 hrs by agar dilution method; format: functional; conditions: NKH6, 24 h; summary of the method: as §1
Enterococcus faecalis [10] = test: Antimicrobial activity against Enterococcus faecalis NKH16 harboring pMG2200-like plasmid after 24 hrs by agar dilution method; format: functional; conditions: NKH16, 24 h; summary of the method: as §1
Enterococcus faecalis [11] = test: Antimicrobial activity against Enterococcus faecalis NKH2 harboring pMG2200-like and pMG2201-like plasmids after 24 hrs by agar dilution method; format: functional; conditions: NKH2, 24 h; summary of the method: as §1
Enterococcus faecalis [12] = test: Antimicrobial activity against Enterococcus faecalis NKH11 harboring pMG2200-like plasmid after 24 hrs by agar dilution method; format: functional; conditions: NKH11, 24 h; summary of the method: as §1
Enterococcus faecalis [13] = test: Antimicrobial activity against Enterococcus faecalis NKH15 harboring pMG2200-like and pMG2201-like plasmids after 24 hrs by agar dilution method; format: functional; conditions: NKH15, 24 h; summary of the method: as §1
Enterococcus faecalis [14] = test: Antimicrobial activity against Enterococcus faecalis NKH14 harboring pMG2200-like and pMG2201-like plasmids after 24 hrs by agar dilution method; format: functional; conditions: NKH14, 24 h; summary of the method: as §1
Enterococcus faecalis [15] = test: Antimicrobial activity against Enterococcus faecalis NKH3 harboring pMG2200-like and pMG2201-like plasmids after 24 hrs by agar dilution method; format: functional; conditions: NKH3, 24 h; summary of the method: as §1
Enterococcus faecalis [16] = test: Antimicrobial activity against Enterococcus faecalis NKH7 harboring pMG2200-like plasmid after 24 hrs by agar dilution method; format: functional; conditions: NKH7, 24 h; summary of the method: as §1
Enterococcus faecalis [17] = test: Antimicrobial activity against Enterococcus faecalis NKH5 harboring pMG2200-like plasmid after 24 hrs by agar dilution method; format: functional; conditions: NKH5, 24 h; summary of the method: as §1
Enterococcus faecalis [18] = test: Antimicrobial activity against Enterococcus faecalis NKH18 harboring pMG2200-like and pMG2201-like plasmids after 24 hrs by agar dilution method; format: functional; conditions: NKH18, 24 h; summary of the method: as §1
Enterococcus faecalis [19] = test: Induction of transfer of plasmid pAM714 in Enterococcus faecalis JH2SS at 100 ng/ml; format: functional, organism-based
Summary of the method: (§2)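 Donor E. faecalis JH2SS carrying pMG2200 and pAM714 was exposed for 2 h to a synthetic pheromone (cCF10 or cAD1, 100 ng/ml) to induce aggregation-mating. A short 10-min mating with recipient FA2-2 followed. Transfer frequency was scored as transconjugants per donor cell at the end of mating.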

Enterococcus faecalis [20] = test: Induction of aggregation of Enterococcus faecalis JH2SS harboring pMG2201 at 100 ng/ml; format: functional, organism-based
Summary of the method: (§3)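 Donor E. faecalis JH2SS carrying the plasmid, exposed 2 h to synthetic pheromone (cAD1, cPD1, cCF10, cOB1 or cAM373 at 100 ng/ml) or to FA2-2 culture filtrate. Aggregation (clumping) of cells scored visually afterwards. A short 10-min mating with FA2-2 followed induction.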

Enterococcus faecalis [21] = test: Induction of transfer of plasmid pMG2200 in Enterococcus faecalis JH2SS at 100 ng/ml; format: functional, organism-based; summary of the method: as §2
Enterococcus faecalis [22] = test: Induction of aggregation of Enterococcus faecalis JH2SS harboring pMG2200 at 100 ng/ml; format: functional, organism-based; summary of the method: as §3

CN(C)[C@@H]1C(O)=C(C(N)=O)C(=O)[C@@]2(O)C(O)=C3C(=O)c4c(O)cccc4[C@@](C)(O)[C@H]3C[C@@H]12 [TETRACYCLINE]
MIC (Enterococcus faecalis [1]): 64 µg/mL (≈ 144 µM)
MIC (Enterococcus faecalis [2]): 32 µg/mL (≈ 72 µM)
MIC (Enterococcus faecalis [3]): 64 µg/mL (≈ 144 µM)
MIC (Enterococcus faecalis [4]): 64 µg/mL (≈ 144 µM)
MIC (Enterococcus faecalis [5]): 64 µg/mL (≈ 144 µM)
MIC (Enterococcus faecalis [6]): 32 µg/mL (≈ 72 µM)
MIC (Enterococcus faecalis [7]): 64 µg/mL (≈ 144 µM)
MIC (Enterococcus faecalis [8]): 64 µg/mL (≈ 144 µM)
MIC (Enterococcus faecalis [9]): 64 µg/mL (≈ 144 µM)
MIC (Enterococcus faecalis [10]): 32 µg/mL (≈ 72 µM)
MIC (Enterococcus faecalis [11]): 64 µg/mL (≈ 144 µM)
MIC (Enterococcus faecalis [12]): 64 µg/mL (≈ 144 µM)
MIC (Enterococcus faecalis [13]): 32 µg/mL (≈ 72 µM)
MIC (Enterococcus faecalis [14]): 64 µg/mL (≈ 144 µM)
MIC (Enterococcus faecalis [15]): 32 µg/mL (≈ 72 µM)
MIC (Enterococcus faecalis [16]): 64 µg/mL (≈ 144 µM)
MIC (Enterococcus faecalis [17]): 64 µg/mL (≈ 144 µM)
MIC (Enterococcus faecalis [18]): 32 µg/mL (≈ 72 µM)

CC(C)C[C@H](NC(=O)[C@@H](NC(=O)[C@@H](NC(=O)[C@@H](N)CC(C)C)C(C)C)[C@@H](C)O)C(=O)N[C@H](C(=O)N[C@@H](Cc1ccccc1)C(=O)N[C@H](C(=O)O)C(C)C)C(C)C (H-LVTLVFV-OH)
Activity (Enterococcus faecalis [19]): inactive
Activity (Enterococcus faecalis [20]): inactive
Activity (Enterococcus faecalis [21]): Active
Activity (Enterococcus faecalis [22]): Active

O=C(N[C@H](CO)[C@H](O)c1ccc([N+](=O)[O-])cc1)C(Cl)Cl [CHLORAMPHENICOL]
MIC (Enterococcus faecalis [1]): 8 µg/mL (≈ 24.8 µM)
MIC (Enterococcus faecalis [2]): 4 µg/mL (≈ 12.4 µM)
MIC (Enterococcus faecalis [3]): 8 µg/mL (≈ 24.8 µM)
MIC (Enterococcus faecalis [4]): 8 µg/mL (≈ 24.8 µM)
MIC (Enterococcus faecalis [5]): 8 µg/mL (≈ 24.8 µM)
MIC (Enterococcus faecalis [6]): 8 µg/mL (≈ 24.8 µM)
MIC (Enterococcus faecalis [7]): 8 µg/mL (≈ 24.8 µM)
MIC (Enterococcus faecalis [8]): 8 µg/mL (≈ 24.8 µM)
MIC (Enterococcus faecalis [9]): 8 µg/mL (≈ 24.8 µM)
MIC (Enterococcus faecalis [10]): 4 µg/mL (≈ 12.4 µM)
MIC (Enterococcus faecalis [11]): 8 µg/mL (≈ 24.8 µM)
MIC (Enterococcus faecalis [12]): 8 µg/mL (≈ 24.8 µM)
MIC (Enterococcus faecalis [13]): 8 µg/mL (≈ 24.8 µM)
MIC (Enterococcus faecalis [14]): 8 µg/mL (≈ 24.8 µM)
MIC (Enterococcus faecalis [15]): 8 µg/mL (≈ 24.8 µM)
MIC (Enterococcus faecalis [16]): 4 µg/mL (≈ 12.4 µM)
MIC (Enterococcus faecalis [17]): 4 µg/mL (≈ 12.4 µM)
MIC (Enterococcus faecalis [18]): 8 µg/mL (≈ 24.8 µM)

CC[C@H]1OC(=O)[C@H](C)[C@@H](O[C@H]2C[C@@](C)(OC)[C@@H](O)[C@H](C)O2)[C@H](C)[C@@H](O[C@@H]2O[C@H](C)C[C@H](N(C)C)[C@H]2O)[C@](C)(O)C[C@@H](C)C(=O)[C@H](C)[C@@H](O)[C@]1(C)O [ERYTHROMYCIN]
MIC (Enterococcus faecalis [1]): > 1020 µg/mL
MIC (Enterococcus faecalis [2]): 0.125 µg/mL (≈ 0.17 µM)
MIC (Enterococcus faecalis [3]): > 1020 µg/mL
MIC (Enterococcus faecalis [4]): > 1020 µg/mL
MIC (Enterococcus faecalis [5]): 0.25 µg/mL (≈ 0.341 µM)
MIC (Enterococcus faecalis [6]): > 1020 µg/mL
MIC (Enterococcus faecalis [7]): > 1020 µg/mL
MIC (Enterococcus faecalis [8]): > 1020 µg/mL
MIC (Enterococcus faecalis [9]): > 1020 µg/mL
MIC (Enterococcus faecalis [10]): 0.125 µg/mL (≈ 0.17 µM)
MIC (Enterococcus faecalis [11]): > 1020 µg/mL
MIC (Enterococcus faecalis [12]): 0.125 µg/mL (≈ 0.17 µM)
MIC (Enterococcus faecalis [13]): > 1020 µg/mL
MIC (Enterococcus faecalis [14]): > 1020 µg/mL
MIC (Enterococcus faecalis [15]): > 1020 µg/mL
MIC (Enterococcus faecalis [16]): 0.125 µg/mL (≈ 0.17 µM)
MIC (Enterococcus faecalis [17]): 0.125 µg/mL (≈ 0.17 µM)
MIC (Enterococcus faecalis [18]): > 1020 µg/mL

CC(C)C[C@H](NC(=O)[C@@H](NC(=O)[C@H](C)NC(=O)[C@@H](N)C(C)C)C(C)C)C(=O)N[C@H](C(=O)N[C@@H](CC(C)C)C(=O)NCC(=O)N[C@@H](C)C(=O)O)C(C)C (H-VAVLVLGA-OH)
Activity (Enterococcus faecalis [20]): inactive
Activity (Enterococcus faecalis [22]): inactive

CC1(C)S[C@@H]2[C@H](NC(=O)[C@H](N)c3ccccc3)C(=O)N2[C@H]1C(=O)O [AMPICILLIN]
MIC (Enterococcus faecalis [3]): 4 µg/mL (≈ 11.4 µM)
MIC (Enterococcus faecalis [5]): 4 µg/mL (≈ 11.4 µM)
MIC (Enterococcus faecalis [6]): 4 µg/mL (≈ 11.4 µM)
MIC (Enterococcus faecalis [8]): 4 µg/mL (≈ 11.4 µM)
MIC (Enterococcus faecalis [9]): 4 µg/mL (≈ 11.4 µM)
MIC (Enterococcus faecalis [11]): 4 µg/mL (≈ 11.4 µM)
MIC (Enterococcus faecalis [12]): 4 µg/mL (≈ 11.4 µM)
MIC (Enterococcus faecalis [13]): 4 µg/mL (≈ 11.4 µM)
MIC (Enterococcus faecalis [15]): 4 µg/mL (≈ 11.4 µM)
MIC (Enterococcus faecalis [17]): 4 µg/mL (≈ 11.4 µM)

CC[C@H](C)[C@H](NC(=O)[C@H](C)N)C(=O)N[C@@H](Cc1ccccc1)C(=O)N[C@H](C(=O)N[C@@H](CC(C)C)C(=O)N[C@@H](C)C(=O)N[C@@H](CO)C(=O)O)[C@@H](C)CC (H-AIFILAS-OH)
Activity (Enterococcus faecalis [20]): inactive
Activity (Enterococcus faecalis [22]): inactive
